Test system: MS2 coat protein
Assay: apparent Kd, MS2 coat protein; higher = weaker binding; RNA-MaP array; FMN 200 µM where present
Summary of the method: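 Green signal from SNAP-549-labelled MS2 coat protein was normalised to red-channel RNA signal and to the median Fmax of control clusters. The protein was titrated from 0.7 or 1.5 nM, doubling to 3 µM, without and then with constant ligand, over designs transcribed by stalled E. coli RNA polymerase on Illumina sequencing-chip clusters, in 100 mM Tris-HCl pH 7.5, 80 mM KCl, 4 mM MgCl2, BSA, DTT, yeast tRNA and Tween-20. The apparent Kd is the median of filtered per-cluster binding-curve fits.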

[1] = designed as: OFF switch for flavin mononucleotide, no ligand
[2] = ligand present: flavin mononucleotide, designed as: OFF switch for flavin mononucleotide
[3] = designed as: ON switch for flavin mononucleotide, no ligand
[4] = ligand present: flavin mononucleotide, designed as: ON switch for flavin mononucleotide

| Sequence | apparent Kd [1] [nM] | apparent Kd [2] [nM] | apparent Kd [3] [nM] | apparent Kd [4] [nM] |
| --- | --- | --- | --- | --- |
| UUAGCGUAAGUAAGGAUAUGCUGGUCGAAAGACCAGCAGAAGGUACAUGAGGAUCACCCAUGUUGAGUUGUUGC | 20 | 24.3 |  |  |
| GUAGCAUACCGAGGAUAUUCAUAUUACAUGAGGAUCACCCAUGUUAUAGGUCGAUUACGACCUUGGGAGAAGGCGGAAUGCUAC |  |  | 30.9 | 13.2 |
| AGUGUCAUCGAGAAGGACACGGACAUGAGGAUCACCCAUGUUCCAUGUUGUAGGAUAUCGAUGAUACAGCUACGUUUCGUAGCA |  |  | 5.01 | 4.5 |
| ACAUGAGACUAAGGAUAUGGUGUACCUACAUGUGACAUGAGGAUCACCCAUGUGGUAAGUAUGACUCAGAAGGUAGAGAUAUGU |  |  | 414 | 37.2 |
| AAAACAUGAGGAUCACCCAUGUAAAGAUCAAUUAAAAUGAGUGAGGAUAUACUAAAUUAUUUAUAGUAGAAGGCACUGGGUACA |  |  | 25 | 26.3 |
| AACCCUGCCUAGGAUAUACAAAAGUCACAGCUGGUAGAAGGAGGCACAUGAGGAUCACCCAUGUCACCUCGCUU | 13.4 | 13.7 |  |  |
| CUAUUUAGUGCCUCAUGUACAUGAGGAUCACCCAUGUUAACUUAGGAUAUAUUUAUAUUGUUAGAGUAGAAGGAAGUACUAUUU | 26.3 | 21.5 |  |  |
| GUCCUUUCUGAGGAUAUUAUCUUUUUCGAUUGAUAAGAAGGCAGUACAUGAGGAUCACCCAUGUGGGUUGUCUG | 31 | 131 |  |  |
| GCACUUAAAAUUGAACCGUUUCGAACAUGAGGAUCACCCAUGUAGGAUAUGCUAAUAGUAUUGAAGCAGAAGGACAAUAAGUGC | 6.17 | 5.99 |  |  |
| GGGUGGCGUAGAGGAUAUGUGGUACAUGAGGAUCACCCAUGUGCAUAUGAUGUUCAUGUUUAUGUAUAGAAGGCUACGUCGCUA |  |  | 26.1 | 36.4 |
| ACCUAUGAGGAGGAUAUACGGUGCGAAAGGACGGUAGAAGGCUUCACAUGAGGAUCACCCAUGUCGAUAAGCGA | 21.2 | 22.5 |  |  |
| AGAUGGUGAUGUUAUCUUCGUCGGACAUGAGGAUCACCCAUGUAGGAUAUGCUACUCAAAGAGUAGCAGAAGGACAUGUAUCUU | 119 | 896 |  |  |
| CGCAACUCUUCACAUGUAAACAUGAGGAUCACCCAUGUAAUGAGAAGGAGGAAGAAGAGAGAUUCCUAGGAUAUCAGAGUUGCG | 6.83 | 6.52 |  |  |
| GUUGGGUGUCAUGUCGCACAUGAGGAUCACCCAUGUAGGAGGUAGGAUAUCCACGAGAAACAAGAGGAGAAGGGCCAUUAGCGU | 23.5 | 29.2 |  |  |
| ACAAGAUCAGGAUAUACAUGAGGAUCACCCAUGUUUAUCCAAAAGGGACUUUCUUUAUGUAGAAGGGAUCUUGU | 16.8 | 32.3 |  |  |
| CUGCCUUAUGUAGGAUAUGCAUAGCAUUGCUAUGCAGAAGGACAUGAGGAUCACCCAUGUAUGUUAUCAAUACAUAUCUGGCAG | 17.5 | 54.5 |  |  |
| GGAUUACAUGAGGAUCACCCAUGUGAGGAUAUCGAUGUCCCUAGCAGCGUGCGGGACUCGAGAAGGCACUUGGA | 47.5 | 248 |  |  |
| GCCUUACCGGUCAGGAUAUACACCCGUCACUCCUUGUAGAAGGGACAUGAGGAUCACCCAUGUACAUUACAUUG | 31.1 | 29.2 |  |  |
| GGUGCGUAUGUGAGGAUAUGCUGGUCCUUGGCUCGGCAGAAGGCACAUGAGGAUCACCCAUGUGGUGUCGUACC | 278 | 50.9 |  |  |
| AUACCUUAUGAGAAGGCGGUCAUGAAACAUGAUCGAGGAUAUCAUGUAAACAUGAGGAUCACCCAUGUAUGGGUAUUAUGGUAC |  |  | 38.2 | 10.2 |
| UGGUCAUGAUCAGGAUAUUAACAUGGGCUACAUUAAGAAGGGAUAGUGAGAUACGAACUGAACGACAUGAGGAUCACCCAUGUU |  |  | 40.4 | 30.4 |
| GCACUUUUAUUUUAACCGUUUCGAACAUGAGGAUCACCCAUGUAGGAUAUGCUAAAAGUUGUGAUGCAGAAGGACAUUAAGUGC | 7.15 | 7.29 |  |  |
| GUCGUGUUAGGAUAUGGCAACGGCUAGGAAACUAGUUGUUGUUAGAAGGAACAUGAGGAUCACCCAUGUAUGAC | 34.3 | 84.3 |  |  |
| GGACCGCGCAGAGUUGACGGUCGGCAGGAUAUGACAUGAGGAUCACCCAUGUGAACUCCAUUGGGUCAGAAGGGCCACGACGAA | 21.1 | 77.3 |  |  |
| UUACUCAUGUAAGGAUAUGCAGCCGUUUCGGCUGCAGAAGGUACUAUAAUACAUGAGGAUCACCCAUGUCUAUACAAUAAAGAC |  |  | 62.9 | 26 |
| GACUUGCAGCUAGGAUAUGGGCGAUCACAUGAGGAUCACCCAUGUCAACAUCAAAACAAGAUUAACCAGAAGGAGCCGCGGGCU |  |  | 17.3 | 63.9 |
| AACAUGUCAGGAUAUGCAACAGGAGACUGACACGCGAGUGAGCAGAAGGGACAUGAGGAUCACCCAUGUUCAAA | 19.1 | 17.4 |  |  |
| ACGAUACAUGAGGAUCACCCAUGUUAGGAUAUACGCAUGCAUGCAUGCAUGCAUGCAAGUAGAAGGAACCAUGC | 27.5 | 26.8 |  |  |

| Sequence | apparent Kd [1] [nM] | apparent Kd [2] [nM] | apparent Kd [3] [nM] | apparent Kd [4] [nM] |
| --- | --- | --- | --- | --- |
| UGAUCUUUUGUUAGGAUAUGCUGUUGUUUUCAACAGCAGAAGGGACAUGAGGAUCACCCAUGUCUUGUCAUAAA | 12 | 16.4 |  |  |
| CGAGCCGGCACUGAGGAUAUUCAUAUUUAAACAUGAGGAUCACCCAUGUAGGCCAGAAGGCCUUGGGAGAAGGCAGGUCGGCUCC |  |  | 379 | 27.2 |
| UUUAUAAAUUAGAAGGCGUGAUAAAAUACAAUAGACAUGAGGAUCACCCAUGUGUACCCAUGUUAUGAGGAUAUAGUCAUAUAU |  |  | 279 | 233 |
| GACUGAUUGUAGAAGGUACUUAAUACUCAUGUAACAUGAGGAUCACCCAUGUAUCAACAAUAUUGUAAGGAUAUACAUAUCUCA |  |  | 231 | 103 |
| GGAGCACACAUUAACAUGAGGAUCACCCAUGUCAAUAGACAUGAGGAUAUGGAUCCGAAAAGGAUCCAGAAGGCAUGGUGCUCC |  |  | 130 | 10 |
| UACAAUCUAUCUGAGGAUAUCAUGAAAAAAACAUGAGGAUCACCCAUGUGCAGGAAAACUGCAUAUGAGAAGGCAGAUAGAUUGU |  |  | 770 | 25.7 |
| GUGACUUAUAGAGGAUAUUGACAUGAGGAUCACCCAUGUAUUUGGUAGUGUUCAAUGAAUUCUUGCGAGAAGGCUAUAAGACAC | 221 | 261 |  |  |
| ACGUAUCAUGUAGGAUAUGACCCAGGAAAUUGGUCAGAAGGACAUGAGGAUCACCCAUGUAGAGUAUGUUAGGAUGACGUAUGC | 115 | 165 |  |  |
| GUCAUGUUAGGAUAUCAAACAUGUGACUUCGGUCACUGUCCUGAGAAGGAACAUGAGGAUCACCCAUGUUGGAC | 17.8 | 47.4 |  |  |
| GUAGCAUACCGAGGAUAUUCAUACAAUAAAUAGACAUGAGGAUCACCCAUGUGGCGAAAGCCUUGGGAGAAGGCGGAAUGCUAC |  |  | 451 | 37.6 |
| AGAAAUUCAGGAUAUACAUGAGGAUCACCCAUGUUUGGCAGAGGCGCCGAGAUCCCACGUAGAAGGGAAAAGAC | 37.1 | 79.9 |  |  |
| UCCUACAUGGGAGGAUAUGGGACAUGAGGAUCACCCAUGUGAAAAUUAAAUAUGCCGAGAGGCAACUAGAAGGCCCAUGUAGGU |  |  | 35.8 | 19.2 |
| UGUUGUUCAGGAUAUGGUGUGUUCUACAUGAGGAUCACCCAUGUGGGUCCUGGUUUGGCGUCAGAAGGGAAUGUUG | 750 | 746 |  |  |
| AUCAGCUCCUCAGGAUAUACGUCACUGCGUCAGCAGUGUGGUAAGAUCACAUGAGGAUCACCCAUGUAGAAGGGACGAGCUGAU | 31.8 | 140 |  |  |
| CGCUUUAUAUAUUUGGCAAGAAUCAGAAGGCGUUACAUGAGGAUCACCCAUGUUUUGUAUAGUAACGAGGAUAUGAUAUGAGCG | 14.6 | 14.8 |  |  |
| AGCUAGUGAGGAUAUACGAACAUGUCAAAAGACGUGAGGGAACAUGAGGAUCACCCAUGUAGAAGGCACUAGCA | 38.8 | 33 |  |  |
| UCAGUAGAGUCAGGAUAUACGAAAGGCGAUCCAUACAUGAGGAUCACCCAUGUAGAAGGGACUCUACUGUAAGUCGGAAACGAC | 309 | 21.9 |  |  |
| AAUAACAGAGGAUAUACUAUUUUAUGUGUUUGUUAUUUUAAACAUGAGGAUCACCCAUGUAGAAGGCUGAAUAA | 24.3 | 22.1 |  |  |
| GUCAGCUCGUGAGGAUAUACAACACCGCUUCGGCAGUGUAUUAAGAUCACAUGAGGAUCACCCAUGUAGAAGGCACGAGCUGAU | 12.9 | 255 |  |  |
| AGGUAGUCAGGAUAUUAGUGGUAGAGGGAUAACUUUAUUGUUGAGAAGGGACAUGAGGAUCACCCAUGUUUUGU | 26.3 | 32.5 |  |  |
| CAGUACUGAGGAUAUACAUGAGGAUCACCCAUGUUUUCCAGCUAGGAUACUAGCAAAUGUAGAAGGCAGUACUG | 25.1 | 249 |  |  |
| UAGGUUGUCGUAGGAUAUGUAGGAUAUUCCUACAUGAGGAUCACCCAUGUUAGCAUGGAAGAAGGACAGAAGGACGAUGACCUU |  |  | 889 | 15.6 |
| AAAUUGGUAGAGGAUAUCGGAUAGGAUUUACUGCGAGAAGGCUGCACAUGAGGAUCACCCAUGUUCUGUUGCGA | 25.1 | 26 |  |  |
| GCAGCAAUCUUUAACAUGAGGAUCACCCAUGUCGAGAGAUAUGAGGAUAUGCAUCUGAAGAAGAUGCAGAAGGCAUUGUGCUGC |  |  | 6.26 | 5 |
| GCCGUGAUAGCAGGAUAUGCUCCGGUUGCUCAUACAUGAGGAUCACCCAUGUCACGUGCGGUGGUGCAGAAGGGUUGAAGCGAA |  |  | 748 | 219 |
| CCAUCGAGUGUGAGGAUAUGCUGGUCCUUGGAUCAGCAGAAGGCACAUGAGGAUCACCCAUGUGAAUACGGUGG | 29.9 | 199 |  |  |
| AUACCUUAUGAGAAGGCGAUCAUGAAACAUGAUCGAGGAUAUCAUGUAAACAUGAGGAUCACCCAUGUAUGGGUAUUAUGGUAA |  |  | 26.5 | 9.1 |
